High-throughput results (PubChem BioAssay)
TRPC6 act: activates the mouse TRPC6 cation channel. Q61143. HEK293-TRPC6 membrane potential dye fluorescence; hits give high values. B-score at 10 µM. 310,000 compounds, 0.13% hits. AID 2550;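 active = B-score of the integrated fluorescence ratio above library mean plus 3 SD, and starting fluorescence ratio within library mean plus 5 SD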;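 also: higher score means more depolarization so channel activation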
TRPC4 PAM: TRPC4 (mouse) allosteric potentiation; 310,000 compounds, 0.42% hits; AID 2227; HEK293 TRPC4beta/mu-opioid, DAMGO EC20, Fluo-4 Ca2+ flux; hits give high values; Q9QUQ5; B-score at 10 µM;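 active = B-score of calcium response area above 5 SD of library B-scores, with initial fluorescence ratio within 5 SD of library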
TRPC4 block: blocks the mouse TRPC4 cation channel; Q9QUQ5; HEK293 TRPC4beta/mu-opioid, DAMGO-evoked Fluo4 calcium flux; hits give low values; B-score at 10 µM; 300,000 compounds, 0.39% hits; AID 2247;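 active = B-score over 3 SD under the library average, no early fluorescence shift, positive overall ratio signal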
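test system = HEK293 cells with stable TRPC4beta plus mu-opioid receptor expression | detection = Fluo4 Ca2+ flux fluorescence | read-out = integrated fluorescence ratio relative to baseline, converted to per-well B score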
TRPC6 inh: inhibitors of mouse TRPC6 channel; HEK293-TRPC6, membrane potential dye, ACh-evoked depolarization; hits give low values; Q61143; 310,000 compounds, 1.1% hits; AID 2553; B-score at 10 µM;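 active = B-score under library mean minus 3 SD, initial fluorescence not abnormally high, positive integrated signal ratio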;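 also: B-score derived from integrated fluorescence ratio over the kinetic read; more negative B-score means stronger inhibition of depolarization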
TRPC4 act: TRPC4 (mouse) channel activation. 310,000 compounds, 0.49% hits. Q9QUQ5. HEK293 TRPC4beta/mu-opioid, Fluo4 calcium fluorescence; hits give high values. B-score at 10 µM;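 active = B-score above 5 SD of library B-scores, and initial fluorescence ratio not above library mean plus 5 SD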;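 also: positive B-score marks a calcium rise read as TRPC4 activation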
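system = HEK293 cells stably co-expressing mouse TRPC4beta and mu-opioid receptor | schedule = Fluo4 dye loading 45 min at room temperature, 110 s recording | measure = B-scored integrated calcium fluorescence ratio | signal = Fluo4 calcium-sensitive dye fluorescence, kinetic, 1 Hz baseline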
TRPC4 spec 2: second check of whether TRPC6 inhibitors also affect mouse TRPC4 | shares compounds with TRPC6 inh | HEK293 TRPC4/MOR, membrane potential dye fluorescence; channel activated by saturating DAMGO dose | inhibition, % at 10 µM | 920 compounds, 42% hits | AID 2776;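 active = compounds whose fluorescence signal differed from control wells by over 3 SD, either direction, in both duplicate plates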
TRPC4 spec: mouse TRPC4 off-target activity of TRPC6 inhibitors | shares compounds with TRPC6 inh | HEK293 TRPC4/mu-opioid, membrane potential fluorescence | activity change, negative = inhibition, % at 10 µM | 920 compounds, 61% hits | AID 2777;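 active = rise or fall in signal beyond 3 SD of buffer-only wells in both replicate plates, either sign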;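 also: integrated kinetic ratio of fluorescence range over baseline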
HEK293 MPD ctr 2: parental HEK293 nonspecific activity of TRPC6 inhibitors, second screen | signal change vs control, % at 10 µM | 920 compounds, 31% hits | shares compounds with TRPC6 inh | AID 2779 | parental HEK293 membrane potential dye fluorescence; maximal acetylcholine challenge after compound addition;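 active = membrane potential signal moving either way by over 3 SD of the maximum-effect control, in both duplicate plates, meaning non-specific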
HEK293 counter: checks TRPC6 inhibitor effects in parental HEK293 cells; shares compounds with TRPC6 inh; parental HEK293 membrane potential dye fluorescence; membrane potential signal change, % at 10 µM; 920 compounds, 60% hits; AID 2780;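 active = membrane potential signal shifting up or down by more than 3 SD of buffer-only wells, on both duplicate plates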
TRPC6 block conf: confirmation of mouse TRPC6 inhibitors. shares compounds with TRPC6 inh. HEK293-TRPC6, membrane potential dye, ACh-evoked depolarization. inhibition, % at 10 µM. 3,300 compounds, 43% hits. AID 488960;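 active = fluorescence ratio falls more than 5 SD below the full-stimulation control mean, in both duplicate runs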;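 also: integrated fluorescence ratio of peak minus minimum over baseline after agonist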
Each line names hits and unclear results; the compound was inactive in the other large screens (follow-up assays come after a bar, where shown). The list is not random: actives were taken first. Their share in the collection is about 2.3%.

Clc1ccc(CN2CCNCC2)cc1	TRPC4 act 54
CC(=O)N1CCN(c2ccc([N+](=O)[O-])cc2C=C2C(=O)NC(=O)NC2=O)CC1	none
CC12CN3CCN(C1)CC(C)(C3)C2=NN	none
Cn1c(O)c(C=NC2CC(C)(C)NC(C)(C)C2)c(=O)n(C)c1=O	none
COc1ccc(C(=O)C2CCCN(Cc3ccc(C)s3)C2)c(OC)c1 (stereo not given)	none
N=c1c[n+](CC23CC4CC(CC(C4)C2)C3)[n-]o1	TRPC4 act 211
O=C(c1cccc(C(F)(F)F)c1)C1CCCN(Cc2ncc[nH]2)C1 (stereo not given)	none
CCOc1c(Cl)cc(CNCCc2c[nH]c3ccccc23)cc1OC	TRPC4 act 53
COc1ccc2c(c1O)[C@]13CCN(C)[C@H](C2)[C@@H]1CCC(=O)C3	TRPC4 act 114
CCOC(=O)c1c(C=O)c2ccccc2n1Cc1ccccc1	none
CN1C[C@H](CO)C[C@@H]2c3cccc4[nH]cc(c34)C[C@H]21	none
COc1ccc(CCNCc2c(OC)ccc3ccccc23)cc1	TRPC6 inh -7.05 | TRPC4 spec 2 69.0% | TRPC4 spec 46.7% | HEK293 MPD ctr 2 inactive | HEK293 counter 23.9% | TRPC6 block conf 65.3%
COc1ccc(OC)c(N2Cc3ccccc3C2=N)c1	TRPC4 block -7
O=P(Nc1ccccc1Cl)(c1ccccc1)c1nc2c(s1)CCCC2 (stereo not given)	TRPC4 PAM 14
CC(=Nc1ccc(F)cc1)c1c(O)n(C)c(=O)[nH]c1=O	none
CC(C)CN(CC(C)C)c1ccc(C=C2C(=O)NC(=S)NC2=O)cc1[N+](=O)[O-]	TRPC4 block -7
CCOC(=O)C1=C(C)OC(N)=C(C#N)C12C(=O)N(C)c1ccccc12 (stereo not given)	none
CC(=O)OC1(c2ccccc2)CCN(C2CCCCC2)CC1C (stereo not given)	TRPC4 block -6
CN(C)C(CNC(=O)Cc1ccc(Br)cc1)c1ccccc1 (stereo not given)	TRPC4 act 175
CCOC(=O)C(O)(c1ccc(NC(=S)NC(=O)c2ccc(Cl)cc2Cl)c(C)c1)C(F)(F)F (stereo not given)	TRPC4 PAM 16
COc1nc2ccccc2c(=O)n1-c1ccc(C)cc1	none
c1cc2c(cc1CN1CCNCC1)OCO2	none
CCN1CCN(Cc2cc(Br)cc(Br)c2O)CC1	TRPC4 act 200
COc1ccc(-n2c(/C=C/c3cccc(F)c3)nc3ccccc3c2=O)c(OC)c1	none
CCN(CC)C(=O)N[C@H]1C[C@@H]2c3cccc4[nH]cc(c34)C[C@H]2N(C)C1	TRPC4 act 83
CCC(=O)C(CCN1CCOCC1)(c1ccccc1)c1ccccc1	TRPC4 act 62
CC(C)C[C@H](NC(=O)[C@@H]1CCCN1C(=O)[C@@H](N)Cc1ccc(O)cc1)C(=O)NCC(N)=O	TRPC4 act 53
CCOC(=O)C1(c2ccccc2)CCN(CC(=O)Nc2ccc(C)cc2)CC1	TRPC4 block -8
Cn1cc[n+](C)c1P(=S)(c1ccccc1)c1ccccc1	TRPC4 act 66
COc1cccc2cc(-c3cc(=O)oc4ccc(OC(=O)N(C)C)cc34)oc12	none
COc1ccccc1CN1CCCC(C(=O)c2ccccc2SC)C1 (stereo not given)	none
c1ccc(C2NCCc3[nH]cnc32)cc1 (stereo not given)	none
Oc1c(Br)cc(Br)cc1CN1CCN(Cc2ccccc2)CC1	TRPC4 PAM 20
COc1ccc(CN2CCN(C(=O)Cc3ccccc3)CC2)c(OC)c1	none
Cc1cc(C)nc(N2Cc3ccccc3C2=N)n1	none
c1ccc2[nH]c(CCNC3CCCCC3)nc2c1	TRPC4 act 65
COc1ccc(-[n+]2c(-c3ccccc3)cc(-c3ccc(C)cc3)cc2-c2ccccc2)cc1	TRPC6 inh -9.12 | TRPC4 spec 2 inactive | TRPC4 spec 16.9% | HEK293 MPD ctr 2 inactive | HEK293 counter 17.5% | TRPC6 block conf 70.4%
CCOC(=O)C(NC(=O)CC)(Nc1ccc(C(O)(C(=O)OCC)C(F)(F)F)cc1C)C(F)(F)F (stereo not given)	none
COc1ccc(OC)c(CN2CCCC(C(=O)c3sccc3C)C2)c1 (stereo not given)	TRPC4 block -6
COc1nc(C)nc(NC(=O)NS(=O)(=O)c2ccccc2Cl)n1	none
Cn1c(N2CCNCC2)nc2ccccc21	TRPC4 act 105
CCC(CO)NC(=O)C1C=C2c3cccc4[nH]cc(c34)CC2N(C)C1 (stereo not given)	TRPC4 act 73
COC(=O)C(O)(c1ccc(NC(=S)NC(=O)c2ccc(Cl)cc2Cl)c(C)c1)C(F)(F)F (stereo not given)	TRPC4 PAM 32
CN1CCN(CCOC2c3ccccc3CSc3ccc(Cl)cc32)CC1 (stereo not given)	none
CC(c1ccccc1)n1cncc1C(=O)O (stereo not given)	none
COc1ccc(C(=O)C2CCCN(CCO)C2)c(C)c1 (stereo not given)	TRPC4 act 51
COc1ccc(C(CNC(=O)Cc2ccc(Cl)c(Cl)c2)N(C)C)cc1 (stereo not given)	TRPC4 act 173
Cc1ccc(NC(=S)NCCc2cnc[nH]2)cc1C	TRPC4 act 225
CCOC(=O)C1(c2ccccc2)CCN(CCC(C#N)(c2ccccc2)c2ccccc2)CC1	TRPC4 act 94
Cc1ccccc1CN1CCNCC1	TRPC4 PAM 15
CCN(CC)CCOC(=O)c1ccc(N=Cc2c(O)[nH]c(=O)[nH]c2=O)cc1	none
